Publication PMC4577306 (Biochimica et biophysica acta, 2015)
No end group written: not given here.

Assays:
human RIIα = human RIIα (Homo sapiens, UniProt P13861); test: SPR kinetics of RIIα on immobilized neurochondrin peptides; format: binding; conditions: for kon: read-out: ka (apparent association rate constant)
Procedure, shortened: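 Human RIIα purified by cAMP affinity chromatography. Test peptides dissolved in DMSO, amine-coupled to CM5 chips after 10 min NHS/EDC activation to about 1 RU, then blocked with 1 M ethanolamine-HCl pH 8.5, at 5 μL/min and 25 °C. Activated/deactivated reference flow cell. Running buffer 100 mM Tris, 150 mM NaCl, 0.005% Tween 20, pH 7.4, 25 °C. Surfaces regenerated with SDS, 4 M guanidinium-HCl and 1 M NaCl buffer.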

[1] = biological target: neurochondrin peptide II (human); test: SPR
[2] = biological target: neurochondrin peptide I (human); test: SPR

human RIIα, sequence (P13861 whole entry): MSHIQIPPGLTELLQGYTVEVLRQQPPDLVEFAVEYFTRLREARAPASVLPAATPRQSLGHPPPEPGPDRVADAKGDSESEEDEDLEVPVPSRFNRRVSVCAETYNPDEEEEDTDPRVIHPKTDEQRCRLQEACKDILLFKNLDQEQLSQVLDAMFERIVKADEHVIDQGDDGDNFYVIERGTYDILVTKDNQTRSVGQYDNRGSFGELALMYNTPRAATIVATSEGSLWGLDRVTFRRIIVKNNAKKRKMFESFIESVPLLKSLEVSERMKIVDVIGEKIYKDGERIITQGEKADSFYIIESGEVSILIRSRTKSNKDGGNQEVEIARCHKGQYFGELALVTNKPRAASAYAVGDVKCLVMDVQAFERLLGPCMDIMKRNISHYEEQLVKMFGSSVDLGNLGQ

Row | Kd (human RIIα) | kon (human RIIα) | Kd [1] | Kd [2] | Substance
1 | 9.6 ± 4.8 nM | 110000 ± 5e+09 M⁻¹ s⁻¹ |  |  | KLSSWQRNPALKLAARLAHA-NH2 [peptide II]
2 | 9.3 ± 3.1 nM | 120000 ± 1e+09 M⁻¹ s⁻¹ |  |  | YAGDIDAKTRRRIFDAVGFTF-NH2 [peptide I]
3 |  |  | 9.6 nM | 9.3 nM | human RIIα subunit of cAMP-dependent protein kinase (PKA) (from UniProt P13861 1-404) (natural protein)
